Screening data from PubChem BioAssay.
SR-BI HDL uptake = inhibitors of SR-BI mediated HDL lipid uptake, primary screen, ldlA[mSR-BI] cells, fluorescence, single point; AID 488896, 2010; ldlA[mSR-BI] CHO cells, DiI-HDL uptake fluorescence, 3 h; inhibition, % at 12.5 µM; Scavenger receptor class B member 1 (Mus musculus), Q61009; actives 0.96% (n = 320,000);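 active = mean replicate inhibition of at least 70% and a set share of replicates each scoring 70 or more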
Target sequence (Q61009 whole entry, looked up): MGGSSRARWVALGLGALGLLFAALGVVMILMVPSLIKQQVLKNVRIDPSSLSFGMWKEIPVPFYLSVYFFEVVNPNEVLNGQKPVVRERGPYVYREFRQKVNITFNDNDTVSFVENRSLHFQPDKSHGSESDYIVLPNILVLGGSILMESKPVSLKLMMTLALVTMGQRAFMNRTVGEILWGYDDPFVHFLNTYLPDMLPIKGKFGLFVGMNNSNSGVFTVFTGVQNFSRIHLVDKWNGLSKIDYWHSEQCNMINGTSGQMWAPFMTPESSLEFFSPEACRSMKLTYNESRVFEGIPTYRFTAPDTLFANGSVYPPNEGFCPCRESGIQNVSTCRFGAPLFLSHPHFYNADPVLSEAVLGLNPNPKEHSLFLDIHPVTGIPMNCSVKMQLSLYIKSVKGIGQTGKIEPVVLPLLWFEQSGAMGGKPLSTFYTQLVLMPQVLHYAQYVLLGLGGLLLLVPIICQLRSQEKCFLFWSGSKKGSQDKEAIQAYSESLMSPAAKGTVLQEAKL
miR-122 sensor = miR-122 Renilla sensor signal increase in Huh7, primary screen, miR-122 inhibitor project, cell-based, single point, plate reader; activation (reporter increase), % at 12.5 µM; AID 602342, 2012; actives 0.3% (n = 340,000); Huh7 miR-122 Renilla luciferase sensor, 48 h; neutral wells = 0, positive control = 100;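 active = mean replicate activation score at least 90 and every replicate individually at or above 90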;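 note: higher luciferase means less miR-122 activity so hits act as miR-122 inhibitors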
CAL PDZ FP-1 = CAL PDZ peptide-binding inhibitors, primary screen, biochemical, fluorescence polarization, Cer-tagged CAL PDZ, HTS; purified CAL PDZ, TMR-peptide fluorescence polarization, 1 h; inhibition, % at 20 µM; actives 0.02% (n = 330,000);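 active = highest replicate inhibition of at least 40%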
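Material: tagged CAL PDZ domain; buffer or medium: 25 mM sodium phosphate pH 7.4, 150 mM NaCl, TCEP, IgG, Thesit; compound dosing: single point, 20 µM; schedule: 1 h incubation at room temperature before polarization reading; measured by: FP readout, S and P plane fluorescence; read-out basis: percent inhibition from loss of millipolarization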
CAL PDZ FP-2 = untagged CAL PDZ binding inhibitors, primary screen, biochemical, fluorescence polarization, HTS; actives 0.92% (n = 300,000); inhibition, % at 24.9 µM; purified CAL PDZ, TMR-peptide fluorescence polarization, 1 h; AID 602252, 2012;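 active = mean inhibition of at least 30% with at least half of replicates also reaching 30%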
SR-BI DiI-HDL act = activators of SR-BI mediated DiI-HDL uptake, primary screen, ldlA[mSR-BI] CHO cells, DiI fluorescence; 3 h; 100 = double the neutral-control signal; activation, % at 12.5 µM; actives 0.096% (n = 320,000);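 active = mean replicate activation of at least 60% and every replicate at or above 60%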
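Test system: SR-BI-overexpressing, LDLR-lacking CHO cells; Medium: Ham's F12 with 0.5% BSA, HEPES 25 mM, pH 7.4; Schedule: 3 h, 37 °C; Technique: bottom-read fluorescence, 550/595 nm.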
ARNT TACC3 PPI = disruptors of ARNT/TACC3 protein interaction, primary screen, biochemical, AlphaScreen, single concentration. Transforming acidic coiled-coil-containing protein 3 (Homo sapiens), Q9Y6A5. AlphaScreen His-ARNT PAS-B/GST-TACC3 binding, luminescence; TACC3 fragment carries E629A point mutation. inhibition, % at 9.99 µM. actives 0.66% (n = 390,000). AID 623870, 2012;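 active = mean inhibition of replicates at least 50% and at least half of replicates each reaching 50%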
A number is an active result; n = inactive; x = no result given; [ ] = dose if it differs, or a comment. Sampled rows, rich in hits. Any-hit rate of the full collection: about 2.1%.

SMILES	SR-BI HDL uptake	miR-122 sensor	CAL PDZ FP-1	CAL PDZ FP-2	SR-BI DiI-HDL act	ARNT TACC3 PPI
O=C(C[C@H]1CC[C@H]2[C@@H](COC[C@H](O)CN2CCC(F)(F)F)O1)NCc1ccc(Oc2ccccc2)cc1	x	n	x	x	x	n
CN(C)CCCN(C(=O)c1ccc(S(=O)(=O)N(C)Cc2ccccc2)cc1)c1nc2cc3c(cc2s1)OCO3	n	n	n	41.7	n	n
O=C(Nc1cccc(-c2csc(Nc3ccc(Cl)cc3)n2)c1)c1ccccc1	98	n	n	n	n	n
CC(=O)n1nc(-c2ccncc2)nc1SCC(=O)Nc1cccc(Cl)c1	n	n	n	45	n	n
Cc1ccc2c(c1)c1c3n2CC(=C2C(=O)OC(C)(C)OC2=O)NC3CCC1 (stereo not drawn)	78	n	n	n	n	n
C[C@H](CO)N1C[C@H](C)[C@@H](CN(C)C)Oc2ncc(C#CC3CCCCC3)cc2C1=O	x	n	x	x	x	x
COc1ccc(NC(=O)c2ccc(Cl)nc2)cc1S(=O)(=O)N1CCCCC1	75	x	n	n	n	x
COc1ccc(NC(=S)NCc2cccs2)cc1	n	x	n	n	n	n
CC(=O)N1c2ccc(S(=O)(=O)N3CCC(C(=O)NC4CCCCC4)CC3)cc2CC1C (stereo not drawn)	n	n	n	64	n	n
C[C@@H]1CN([C@@H](C)CO)C(=O)c2cc(NC(=O)Nc3ccccc3)ccc2O[C@@H](C)CCCCO[C@H]1CN(C)Cc1ccncc1	x	n	x	x	x	n
CNC(=O)C[C@@H]1CC[C@H]2[C@H](COc3ccc(NC(=O)NC4CCCC4)cc3C(=O)N2C)O1	x	n	x	x	x	n
COc1ccccc1C#Cc1cnc2c(c1)C(=O)N([C@@H](C)CO)C[C@@H](C)[C@@H](CN(C)C(=O)CC1CC1)O2	x	n	x	x	x	n
Cc1ccc(SCC(=O)Nc2ccc3c(c2)C(=O)N(C)C3=O)cc1	n	n	n	179	n	n
COc1ccc(C)cc1S(=O)(=O)N(C)CC(=O)NC1CCCCC1	n	n	x	n	n	n
CN(CC(=O)Nc1ccc(Cl)c(Cl)c1)C(=O)C1CCCC1	n	n	n	n	67	x
CCCCN1C(=O)/C(=C/C=C2\SCCN2C)SC1=S	71	x	n	n	n	n
CN(Cc1ccccc1)S(=O)(=O)c1ccc(N2CCOCC2)nc1	n	n	n	73	n	n
CCCCOC(=O)c1ccc(Nc2ncnc3nc[nH]c23)cc1	n	n	n	x	n	n
COc1ccc2c(c1OC)c(=O)n1c3ccc(OC(C)C(=O)NCCN4CCOCC4)cc3c3ccnc2c31 (stereo not drawn)	n	n	n	n	n	n
Cc1ccc(C)c(N(C(=O)Cn2nnc(-c3cccs3)n2)C(C(=O)NC2CCCC2)c2ccncc2)c1 (stereo not drawn)	n	n	n	n	n	n
N/C(=N\c1nc(CSc2ccccn2)cc(=O)[nH]1)Nc1ccc(Cl)cc1Cl	n	n	n	78	n	n
CCN(CC)c1ccc(N2C(=O)CSC2=S)cc1	n	n	n	45	n	n
O=C(O)CCC(=O)Nc1ccc(-c2csc(Nc3cccc4ccccc34)n2)cc1	n	x	n	n	n	8.8
Cc1ccc(OCC(=O)N2CCN(C(=O)c3cccs3)CC2)cc1	n	n	x	46	n	n
O=C(NC[C@H]1N[C@H](CO)[C@@H]1c1ccccc1)C1CCCC1	x	125[16.7 µM]	x	x	x	n
Cc1ccc(C(=O)NC(=S)Nc2cc(C(F)(F)F)ccc2Cl)cc1	n	n	n	n	n	n
Oc1cccc(/C=N/NC(=S)Nc2cccnc2)c1O	n	x	n	n	n	66
C[C@H](CO)N1C[C@H](C)[C@@H](CN(C)C(=O)Cc2ccccn2)Oc2ncc(C#CC3CCCC3)cc2C1=O	x	n	x	x	x	n
